EBNA-1 inhibitor: blocks EBNA-1 binding to DNA | 0.34% of 300,000 active | inhibition, % at 14.8 µM | EBNA-1 DNA binding, fluorescence polarization; in the data active means inhibition above about 28%
FGF22 binding: binders of recombinant human FGF22 by thermal shift; Q9HCT0; SYPRO orange fluorescence; percent of sucrose octasulfate shift, DMSO zero; activity (Tm shift, normalised), % at 9.99 µM; 1.5% of 340,000 active; AID 651658;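 active means mean Tm shift, scaled 0 neutral to 100 positive control, at about 1.3% or above, every replicate too, limit read from the data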
Target sequence (Q9HCT0 whole entry, looked up): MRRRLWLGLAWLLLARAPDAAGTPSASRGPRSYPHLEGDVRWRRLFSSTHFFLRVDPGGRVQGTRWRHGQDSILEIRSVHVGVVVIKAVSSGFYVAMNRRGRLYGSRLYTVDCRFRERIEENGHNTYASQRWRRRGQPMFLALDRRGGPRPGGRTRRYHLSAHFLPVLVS
ZTA counter: counter-screen for EBNA-1 inhibitors: inhibitors of Epstein-Barr virus ZTA | P03206 | ZTA-DNA binding, fluorescence polarization | inhibition, % at 11 µM | 0.15% of 320,000 active; in the data active means inhibition above about 33%
Target sequence (P03206 whole entry, looked up): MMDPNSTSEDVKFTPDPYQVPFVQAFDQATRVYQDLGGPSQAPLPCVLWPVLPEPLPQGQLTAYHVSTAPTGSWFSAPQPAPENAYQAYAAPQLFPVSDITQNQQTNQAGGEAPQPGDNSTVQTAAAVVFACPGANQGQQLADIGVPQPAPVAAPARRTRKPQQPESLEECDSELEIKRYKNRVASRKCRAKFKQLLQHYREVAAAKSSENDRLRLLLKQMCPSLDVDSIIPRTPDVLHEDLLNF
FID counter: fluorescent intercalator displacement, NS3 helicase counter-screen. 0.17% of 290,000 active. inhibition, % at 7.9 µM. DNA fluorescent intercalator displacement, fluorescence; in the data active means inhibition above about 37%;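 further: 0% = vehicle and 100% = reference compound; higher means more ethidium bromide displaced from hairpin DNA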
NS3 helicase inh: blocks Hepatitis C virus NS3 helicase unwinding; NS3 helicase DNA unwinding, Cy5 molecular beacon fluorescence; inhibition, % at 10.9 µM; 0.56% of 290,000 active;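 active means inhibition above the mean of all tested compounds plus 3 SD, set per campaign, cut at about 35% in these data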;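 further: 0% = DMSO wells and 100% = thioflavine S control wells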
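Test system: hepatitis C virus NS3 helicase domain fragment enzyme. Also added: annealed dual-labelled DNA beacon duplex, ATP-started. Timing: 60 min unwinding reaction at 25 °C after ATP addition. Technique: Cy5 fluorescence. Measure: % inhibition of unwinding.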
GRIN3A LBD mod: NR3A (human) ligand-binding domain modulation | 2.5% of 340,000 active | NR3A LBD differential scanning fluorimetry, Tm shift; 0% = protein alone, 100% = glycine-bound protein | Tm shift relative to glycine control, % at 25 µM;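 active means melting temperature shift of at least 10% of the positive control shift, at one fixed dose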
An asterisk follows results filed as active; x = no result given. This is a sample that favours compounds with a hit; in the whole collection about 3.6% have one here.

SMILES | EBNA-1 inhibitor | FGF22 binding | ZTA counter | FID counter | NS3 helicase inh | GRIN3A LBD mod
COC(=O)[C@H]1[C@H](CO)[C@H]2Cn3c(ccc(-c4ccccc4F)c3=O)[C@H]2N1Cc1ccncc1 | x | 0.3 | x | x | x | x
CN(C)CCN(Cc1ccco1)S(=O)(=O)c1ccc(-c2ccc(=O)[nH]n2)s1 | -9.5 | -0.1 | -7.0 | -6.9 | -1.1 | 13.7*
O=C(Nc1ccc2oc(=O)ccc2c1)c1ccc(-c2cccc([N+](=O)[O-])c2)o1 | -7.6 | -0.1 | 3.3 | 0.9 | 14.1 | 35.3*
Nc1nc2ccccc2n1C(=O)c1ccccc1 | -2.7 | 43.0* | 5.2 | 0.7 | -6.4 | -1.4
C[C@H](CO)N1C[C@H](C)[C@@H](CN(C)C(=O)C2CC2)Oc2cc(-c3cccc(F)c3)ccc2S1(=O)=O | x | 0.1 | x | x | x | x
CC(=O)N1CC[n+]2c(-c3ccc(Cl)cc3)csc21 | 18.9 | 0.2 | -1.3 | -10.6 | -6.7 | 19.9*
C[C@@H](NC(=O)C[C@@H]1C=C[C@H](NC(=O)Nc2ccc3c(c2)OCO3)[C@@H](CO)O1)c1ccccc1 | x | 0.1 | x | x | x | x
O=C(Nc1ccc(OCC(F)(F)C(F)F)c(C(F)(F)F)c1)c1ccc(Cl)cc1 | -5.5 | x | 1.6 | 8.1 | -8.0 | 31.5*
CN1CCN(c2ccc(NC(=O)c3ccc(-c4ccc(Cl)cc4)o3)cc2)CC1 | -5.2 | 0.7 | -3.2 | 37.8* | -88.9 | 9.7
C[C@H]1CN([C@@H](C)CO)C(=O)c2cccc(NC(=O)Nc3ccc(F)cc3)c2O[C@H]1CN(C)C(=O)NC1CCCCC1 | x | -0.3 | x | x | x | x
CCOc1ccc(NC(=O)CN(C)C(=O)C2CC(=O)N(CCc3ccc(OC)c(OC)c3)C2)cc1OCC (stereo not given) | x | 6.3* | x | x | x | -2.2
COc1ccc(S(=O)(=O)N(C)C[C@H]2Oc3c(NC(=O)c4cc(C)nn4C)cccc3C(=O)N([C@H](C)CO)C[C@@H]2C)cc1 | x | 1.0 | x | x | x | x
CCC1CCCCN1CCNS(=O)(=O)c1ccc2c(c1)oc(=O)n2C (stereo not given) | -10.4 | 0.0 | 4.5 | 4.3 | 3.4 | 14.1*
CCN1/C(=C2\C(=O)N(c3ccccc3)N=C2C)C=Cc2cc(C)ccc21 | -1.6 | 43.1* | -9.6 | -7.8 | -4.9 | -2.2
O=C(c1cccc(F)c1)N1C[C@@H]2[C@H](c3ccccc31)[C@@H](CO)N2C(=O)C1CC1 | x | 0.1 | x | x | x | x
Cc1cccc(C2=NN(c3ccccc3)[C@@H](C(=O)N3CCOC3=O)[C@@H]2c2ccc(F)cc2)c1 | x | -0.1 | x | x | x | -5.1
Nc1nnc2cc(Cl)ccc2n1 | x | 43.6* | x | x | x | 0.6
O=S(=O)(c1ccc2ccccc2c1)N1CCN(Cc2ccc(OCCO)cc2)CC1 | x | -1.1 | x | x | x | x
O=C(CNc1cccc2ccccc12)N/N=C/c1cccc(Oc2ccccc2)c1 | 0.3 | 0.4 | 0.8 | -4.4 | -0.1 | 17.0*
N#Cc1ccc(NC(=O)Cn2cnc([N+](=O)[O-])c2)cc1 | -2.8 | x | 10.8 | -0.9 | -2.5 | 1.4
CSc1nnc2c(n1)OC(c1ccccn1)N(C(C)=O)c1ccccc1-2 (stereo not given) | -2.5 | 43.4* | -6.5 | -3.2 | -9.4 | 0.5
C[C@H](CO)N1C[C@H](C)[C@H](CN(C)C(=O)c2ccccc2)Oc2cc(C3=CCCCC3)ccc2S1(=O)=O | x | -0.1 | x | x | x | x
Cc1cc(S(=O)(=O)NC2CCCCC2)ccc1OCC(=O)NCC1CCCO1 (stereo not given) | -18.0 | 0.4 | -3.7 | -20.1 | 7.5 | -0.3
COc1ccc(-c2noc(N3CCCC(C(=O)Nc4ccc(F)cc4F)C3)n2)cc1 (stereo not given) | 6.1 | -0.1 | 2.5 | -28.9 | 1.7 | -0.8
O=C1N/C(=N\S(=O)(=O)Cc2ccccc2)S/C1=C/c1cc([N+](=O)[O-])ccc1O | 9.9 | 0.0 | 19.4 | -6.9 | 17.4 | 8.2
SMILES | EBNA-1 inhibitor | FGF22 binding | ZTA counter | FID counter | NS3 helicase inh | GRIN3A LBD mod
Cc1ccc(S(=O)(=O)N(CC(=O)Nc2ccc(Cl)c([N+](=O)[O-])c2)C2CCCCC2)cc1 | -6.4 | x | 0.6 | 7.6 | -11.3 | 10.8*
CC(=O)Nc1nc(-c2cccs2)cs1 | 1.7 | x | -14.1 | 2.0 | -3.4 | 1.4
Cc1cc(C)c(C(=O)Nc2cccc(F)c2)c(Cl)n1 | -7.3 | 43.0* | -14.4 | 0.3 | -2.5 | -0.8
CCC(C)[C@H](NC(=O)N1CCn2c1nc1ccccc12)C(=O)NCCc1ccc(OC)c(OC)c1 (stereo not given in full) | 5.9 | -0.2 | 3.8 | -55.7 | -18.2 | -3.0
COc1ccc(C(=O)Nc2ccc(N3CCCCC3)cc2)cc1Br | 26.4 | x | 0.5 | 0.1 | 0.6 | 10.4*
Oc1ccccc1C=NN=Cc1ccccc1Cl | x | -0.1 | x | x | x | 12.6*
NC(=S)Nc1ccc(S(=O)(=O)c2ccc(NC(N)=S)cc2)cc1 | 10.9 | 0.2 | 1.9 | -3.5 | -2.4 | 23.3*
O=C(Nc1ccc2oc(=O)ccc2c1)c1ccc(-c2ccccc2[N+](=O)[O-])o1 | 17.3 | -0.1 | 20.1 | -3.1 | 22.0 | 30.4*
N#Cc1c(NC(=O)Cn2c(=O)oc3ccccc32)oc(-c2ccccc2)c1-c1ccccc1 | -3.2 | x | 3.6 | -9.9 | 13.7 | 10.6*
C[C@H]1CN([C@@H](C)CO)C(=O)c2cc(NC(=O)CCCN(C)C)ccc2O[C@@H]1CN(C)Cc1ccc(Oc2ccccc2)cc1 | x | 0.0 | x | x | x | x
CC(C)NC(=O)N[C@@H]1C=C[C@@H](CC(=O)NCCN2CCCC2)O[C@H]1CO | x | -0.2 | x | x | x | x
CO[C@@H]1CN(C)C(=O)c2ccc(NC(C)=O)cc2OC[C@H](C)N(Cc2cc(F)ccc2F)C[C@@H]1C | x | -0.3 | x | x | x | x
COCC(=O)N1CC[C@H]2[C@@H]1c1cc(-c3ccc(OC)cc3)ccc1N(C)[C@H]2CO | x | 0.3 | x | x | x | x
O=C(O)c1ccccc1CSc1nc2ccccc2n1Cc1ccccc1C(=O)O | -2.4 | 43.7* | -15.5 | -6.2 | -1.6 | -1.0
O=C(Nc1nnc(CSCc2ccc(Cl)cc2)s1)c1cccc([N+](=O)[O-])c1 | -0.8 | x | -3.3 | 0.6 | -1.2 | 19.1*
Nc1nonc1N/N=C/c1c(O)ccc2ccccc12 | -3.8 | 0.0 | -12.9 | 8.4 | 10.3 | 24.9*
C[C@@H]1CN([C@@H](C)CO)C(=O)c2cccc(NC(=O)c3ccncc3)c2O[C@@H]1CN(C)Cc1ccc(C(=O)Nc2ccccc2N)cc1 | x | -0.2 | x | x | x | x
N#Cc1cccc(NC(=O)COC(=O)c2cc(S(=O)(=O)Nc3ccccc3Cl)ccc2O)c1 | x | 0.5 | x | x | x | 18.5*
Nc1nonc1-n1nnc(C(=O)N/N=C/c2cccc(Cl)c2)c1CSc1ccc(Cl)cc1 | 9.3 | 0.5 | -1.0 | -3.1 | 4.5 | 33.2*
NS(=O)(=O)c1ccc(NC(=O)c2cc(-c3ccccc3O)n[nH]2)cc1 | 17.7 | 0.1 | -7.4 | -2.3 | -0.2 | 34.2*
O=C(Nc1ccccc1)C1CCCN(C(=O)c2ccc(Cl)cc2)C1 (stereo not given) | 6.8 | 43.0* | 8.2 | -5.9 | 0.1 | -1.0
Cc1ccc(S(=O)(=O)N(C)C[C@@H]2OCCCC[C@H](C)Oc3ccc(NC(=O)NC4CCCCC4)cc3C(=O)N([C@H](C)CO)C[C@H]2C)cc1 | x | -0.4 | x | x | x | x
